Among the data in ChEMBL document CHEMBL1144515, “Synthesis, in vitro evaluation, and SAR studies of a potential antichagasic 1H-pyrazolo[3,4-b]pyridine series” (Bioorg Med Chem, 2007) are IC50 values, retold here.

Values after ≈ are worked out from the molar mass of the structure shown.

The assay has as its system Trypanosoma cruzi. Description: Antiparasitic activity against Trypanosoma cruzei Y blood stream trypomastigotes. It counts as functional, organism-based. The method in brief: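 Mouse infected blood diluted with healthy mouse blood and fetal bovine serum to about 106 trypomastigotes/mL; compounds from DMSO stocks added at final 10, 100, 250, 500 and 1000 µg/mL. Incubated 4 °C, 24 h with constant shaking; untreated and crystal violet-treated controls; triplicate. Trypomastigotes counted, % lysis versus untreated; IC50 taken as 50% activity concentration.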
A word on the IC50: it is the concentration at which inhibition is half-maximal. A high value points to weaker potency. `Cc1nn(-c2ccccc2)c2nc(-c3ccc([N+](=O)[O-])cc3)cc(C(=O)NN)c12` showed an IC50 of 533 µg/mL (≈ 1370 µM). As to `COc1ccc(-c2cc(C(=O)N/N=C\c3ccc(O)cc3)c3c(C)nn(-c4ccccc4)c3n2)cc1`, it took 332 µg/mL (≈ 694 µM) to reach half-maximal inhibition (IC50). The figure for `Cc1nn(-c2ccccc2)c2nc(-c3ccc(Cl)cc3)cc(C(=O)N/N=C\c3ccc([N+](=O)[O-])cc3)c12` is 108 µg/mL (≈ 212 µM); for `Cc1nn(-c2ccccc2)c2nc(-c3ccccc3)cc(C(=O)NN)c12` it is 782 µg/mL (≈ 2280 µM); for `Cc1nn(-c2ccccc2)c2nc(-c3ccc(Cl)cc3)cc(C(=O)NN)c12` it is 211 µg/mL (≈ 558 µM). Consider `Cc1nn(-c2ccccc2)c2nc(-c3ccc(C#N)cc3)cc(C(=O)NN)c12`, for which the IC50 worked out at 341 µg/mL (≈ 926 µM). `COc1ccc(-c2cc(C(=O)N/N=C\c3ccc([N+](=O)[O-])cc3)c3c(C)nn(-c4ccccc4)c3n2)cc1` yielded an IC50 of more than 1500 µg/mL. In the case of `Cc1nn(-c2ccccc2)c2nc(-c3ccc(C#N)cc3)cc(C(=O)N/N=C\c3ccc(F)cc3)c12`, inhibition was half-maximal at 378 µg/mL (≈ 797 µM) (IC50).

In turn, `CCOc1ccc(-c2cc(C(=O)N/N=C\c3ccc(F)cc3)c3c(C)nn(-c4ccccc4)c3n2)cc1` displayed an IC50 of 39.3 µg/mL (≈ 79.6 µM). The molecule `Cc1nn(-c2ccccc2)c2nc(-c3ccccc3)cc(C(=O)N/N=C\c3ccc(O)cc3)c12` came in with an IC50 of 1.9 µg/mL (≈ 4.25 µM). The molecule `Cc1nn(-c2ccccc2)c2nc(-c3ccccc3)cc(C(=O)N/N=C\c3ccc(F)cc3)c12` gave an IC50 of 88.9 µg/mL (≈ 198 µM). Against the preceding molecule, the IC50 is about 47-fold higher.

`CCOc1ccc(-c2cc(C(=O)N/N=C\c3ccc(O)cc3)c3c(C)nn(-c4ccccc4)c3n2)cc1` gave an IC50 of 170 µg/mL (≈ 345 µM). The molecule `CCOc1ccc(-c2cc(C(=O)N/N=C\c3ccc([N+](=O)[O-])cc3)c3c(C)nn(-c4ccccc4)c3n2)cc1` yielded an IC50 of 1180 µg/mL (≈ 2260 µM). In the case of `CCOc1ccc(-c2cc(C(=O)NN)c3c(C)nn(-c4ccccc4)c3n2)cc1`, the IC50 came out at 439 µg/mL (≈ 1130 µM). Compared with the last molecule, the IC50 is about 2.7-fold lower.

`Cc1nn(-c2ccccc2)c2nc(-c3ccc(Cl)cc3)cc(C(=O)N/N=C\c3ccc(O)cc3)c12` came in with an IC50 of 71.8 µg/mL (≈ 149 µM). Compared with the last molecule, the IC50 is about 6.1-fold lower. Molecule `Cc1nn(-c2ccccc2)c2nc(-c3ccc(C#N)cc3)cc(C(=O)N/N=C\c3ccc([N+](=O)[O-])cc3)c12` yielded an IC50 of 37.3 µg/mL (≈ 74.4 µM). The figure for `COc1ccc(-c2cc(C(=O)NN)c3c(C)nn(-c4ccccc4)c3n2)cc1` is 781 µg/mL (≈ 2090 µM); for `Cc1nn(-c2ccccc2)c2nc(-c3ccc(Cl)cc3)cc(C(=O)N/N=C\c3ccc(F)cc3)c12` it is 197 µg/mL (≈ 407 µM); for `Cc1nn(-c2ccccc2)c2nc(-c3ccc(C#N)cc3)cc(C(=O)N/N=C\c3ccc(O)cc3)c12` it is 260 µg/mL (≈ 551 µM).

`COc1ccc(-c2cc(C(=O)N/N=C\c3ccc(F)cc3)c3c(C)nn(-c4ccccc4)c3n2)cc1` showed an IC50 of 1460 µg/mL (≈ 3050 µM).

For the molecule `Cc1nn(-c2ccccc2)c2nc(-c3ccccc3)cc(C(=O)N/N=C\c3ccc([N+](=O)[O-])cc3)c12`, inhibition was half-maximal at 95.3 µg/mL (≈ 200 µM) (IC50). This IC50 lies about 15-fold lower than the previous one. As to `Cc1nn(-c2ccccc2)c2nc(-c3ccccc3)cc(C(=O)N/N=C\c3ccccc3)c12`, the midpoint of inhibition, the IC50, lay at 205 µg/mL (≈ 476 µM).
